Laboratory results as given in ChEMBL document CHEMBL5058577, “EUbOPEN Chemogenomics Library 2 (Multiplex)” (2022).

Test system: U2OS
Assay: Multiplex assay against U2OS
Assay type: toxicity, cell-based
Conditions: human
Procedure, shortened: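 Live cells were stained at seeding with Hoechst33342, BioTracker Green Microtubule Cytoskeleton Dye, MitoTracker Red and Annexin V Alexa Fluor 680, then imaged on a CQ1 microscope at 37°C and 5% CO2 after compound addition. CellPathfinder machine-learning gating split cells into Hoechst high-intensity objects or normal cells. Normal cells were split into healthy, pyknosed or fragmented nuclei, and pyknosed cells into mitotic or apoptotic. Tubulin, mitochondrial-mass and membrane-permeability phenotypes are per cents of healthy-nucleus cells.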

[1] = 12 h, 1 µM, compound concentration 1 uM, replicate 1
[2] = 12 h, 1 µM, compound concentration 1 uM, replicate 2
[3] = 12 h, 10 µM, compound concentration 10 uM, replicate 1
[4] = 12 h, 10 µM, compound concentration 10 uM, replicate 2
[5] = 24 h, 1 µM, compound concentration 1 uM, replicate 1
[6] = 24 h, 1 µM, compound concentration 1 uM, replicate 2
[7] = 24 h, 10 µM, compound concentration 10 uM, replicate 1
[8] = 24 h, 10 µM, compound concentration 10 uM, replicate 2
[9] = 48 h, 1 µM, compound concentration 1 uM, replicate 1
[10] = 48 h, 1 µM, compound concentration 1 uM, replicate 2
[11] = 48 h, 10 µM, compound concentration 10 uM, replicate 1
[12] = 48 h, 10 µM, compound concentration 10 uM, replicate 2

With `CCCN1CCC[C@@H]2Cc3n[nH]cc3C[C@H]21.Cl` [QUINPIROLE HYDROCHLORIDE] the “Population Apoptotic (%)” value [1] was 71%, the “Population Fragmented Nuclei (%)” value [1] was 31% and the “Population Healthy Nuclei (%)” value [1] was 60%. For the same compound, the “Population Hoechst High Intensity Objects (%)” value [1] was 2%, the “Population Membrane Permeable-Phenotype (%)” value [1] was 7% and the “Population Mitochondria Different-Phenotype (%)” value [1] was 1%. The “Population Mitotic Cells (%)” value [1] was 28%, the “Population Normal (%)” value [1] was 97% and the “Population Pyknosed Nuclei (%)” value [1] was 8%. The “Population Tubulin-Different-Phenotype (%)” value [1] was 3%, the “Total Cell Count” value [1] was 265 and the “Population Apoptotic (%)” value [2] was 61%. The “Population Fragmented Nuclei (%)” value [2] was 21%, the “Population Healthy Nuclei (%)” value [2] was 67% and the “Population Hoechst High Intensity Objects (%)” value [2] was 0%. The “Population Membrane Permeable-Phenotype (%)” value [2] was 2%, the “Population Mitotic Cells (%)” value [2] was 38% and the “Population Normal (%)” value [2] was 100%. The “Population Pyknosed Nuclei (%)” value [2] was 11%, the “Population Tubulin-Different-Phenotype (%)” value [2] was 2% and the “Total Cell Count” value [2] was 118. The “Population Apoptotic (%)” value [3] was 58%, the “Population Fragmented Nuclei (%)” value [3] was 19% and the “Population Healthy Nuclei (%)” value [3] was 72%. For the same compound, the “Population Hoechst High Intensity Objects (%)” value [3] was 1%, the “Population Membrane Permeable-Phenotype (%)” value [3] was 2% and the “Population Mitochondria Different-Phenotype (%)” value [3] was 0%. For the same compound, the “Population Mitotic Cells (%)” value [3] was 41%, the “Population Normal (%)” value [3] was 98% and the “Population Pyknosed Nuclei (%)” value [3] was 7%. The “Population Tubulin-Different-Phenotype (%)” value [3] was 1%, the “Total Cell Count” value [3] was 228 and the “Population Apoptotic (%)” value [4] was 100%. The “Population Fragmented Nuclei (%)” value [4] was 9%, the “Population Healthy Nuclei (%)” value [4] was 85% and the “Population Hoechst High Intensity Objects (%)” value [4] was 2%. The “Population Membrane Permeable-Phenotype (%)” value [4] was 6%, the “Population Mitochondria Different-Phenotype (%)” value [4] was 5% and the “Population Mitotic Cells (%)” value [4] was 0%. For the same compound, the “Population Normal (%)” value [4] was 97%, the “Population Pyknosed Nuclei (%)” value [4] was 4% and the “Population Tubulin-Different-Phenotype (%)” value [4] was 2%. For the same compound, the “Total Cell Count” value [4] was 126, the “Population Apoptotic (%)” value [5] was 68% and the “Population Fragmented Nuclei (%)” value [5] was 27%. For the same compound, the “Population Healthy Nuclei (%)” value [5] was 64%, the “Population Hoechst High Intensity Objects (%)” value [5] was 1% and the “Population Membrane Permeable-Phenotype (%)” value [5] was 4%. For the same compound, the “Population Mitochondria Different-Phenotype (%)” value [5] was 3%, the “Population Mitotic Cells (%)” value [5] was 31% and the “Population Normal (%)” value [5] was 98%. The “Population Pyknosed Nuclei (%)” value [5] was 7%, the “Population Tubulin-Different-Phenotype (%)” value [5] was 3% and the “Total Cell Count” value [5] was 299. The “Population Apoptotic (%)” value [6] was 77%, the “Population Fragmented Nuclei (%)” value [6] was 18% and the “Population Healthy Nuclei (%)” value [6] was 68%. The “Population Hoechst High Intensity Objects (%)” value [6] was 0%, the “Population Mitochondria Different-Phenotype (%)” value [6] was 4% and the “Population Mitotic Cells (%)” value [6] was 22%. For the same compound, the “Population Normal (%)” value [6] was 100%, the “Population Pyknosed Nuclei (%)” value [6] was 13% and the “Population Tubulin-Different-Phenotype (%)” value [6] was 4%. The “Total Cell Count” value [6] was 138, the “Population Apoptotic (%)” value [7] was 88% and the “Population Fragmented Nuclei (%)” value [7] was 13%. For the same compound, the “Population Healthy Nuclei (%)” value [7] was 80%, the “Population Hoechst High Intensity Objects (%)” value [7] was 2% and the “Population Membrane Permeable-Phenotype (%)” value [7] was 2%. The “Population Mitochondria Different-Phenotype (%)” value [7] was 0%, the “Population Mitotic Cells (%)” value [7] was 11% and the “Population Normal (%)” value [7] was 97%. The “Population Pyknosed Nuclei (%)” value [7] was 6%, the “Population Tubulin-Different-Phenotype (%)” value [7] was 1% and the “Total Cell Count” value [7] was 281. The “Population Apoptotic (%)” value [8] was 92%, the “Population Fragmented Nuclei (%)” value [8] was 9% and the “Population Healthy Nuclei (%)” value [8] was 82%. For the same compound, the “Population Hoechst High Intensity Objects (%)” value [8] was 0%, the “Population Membrane Permeable-Phenotype (%)” value [8] was 0% and the “Population Mitochondria Different-Phenotype (%)” value [8] was 1%. The “Population Mitotic Cells (%)” value [8] was 7%, the “Population Normal (%)” value [8] was 99% and the “Population Pyknosed Nuclei (%)” value [8] was 8%. For the same compound, the “Population Tubulin-Different-Phenotype (%)” value [8] was 0%, the “Total Cell Count” value [8] was 163 and the “Population Apoptotic (%)” value [9] was 75%. The “Population Fragmented Nuclei (%)” value [9] was 19%, the “Population Healthy Nuclei (%)” value [9] was 74% and the “Population Hoechst High Intensity Objects (%)” value [9] was 1%. The “Population Membrane Permeable-Phenotype (%)” value [9] was 4%, the “Population Mitochondria Different-Phenotype (%)” value [9] was 1% and the “Population Mitotic Cells (%)” value [9] was 25%. For the same compound, the “Population Normal (%)” value [9] was 98%, the “Population Pyknosed Nuclei (%)” value [9] was 6% and the “Population Tubulin-Different-Phenotype (%)” value [9] was 2%. The “Total Cell Count” value [9] was 425, the “Population Apoptotic (%)” value [10] was 78% and the “Population Fragmented Nuclei (%)” value [10] was 17%. The “Population Healthy Nuclei (%)” value [10] was 69%, the “Population Hoechst High Intensity Objects (%)” value [10] was 3% and the “Population Mitochondria Different-Phenotype (%)” value [10] was 5%. For the same compound, the “Population Mitotic Cells (%)” value [10] was 21%, the “Population Normal (%)” value [10] was 96% and the “Population Pyknosed Nuclei (%)” value [10] was 13%. The “Total Cell Count” value [10] was 180, the “Population Apoptotic (%)” value [11] was 86% and the “Population Fragmented Nuclei (%)” value [11] was 11%. For the same compound, the “Population Healthy Nuclei (%)” value [11] was 78%, the “Population Hoechst High Intensity Objects (%)” value [11] was 3% and the “Population Membrane Permeable-Phenotype (%)” value [11] was 4%. For the same compound, the “Population Mitochondria Different-Phenotype (%)” value [11] was 1%, the “Population Mitotic Cells (%)” value [11] was 13% and the “Population Normal (%)” value [11] was 96%. The “Population Pyknosed Nuclei (%)” value [11] was 9%, the “Population Tubulin-Different-Phenotype (%)” value [11] was 3% and the “Total Cell Count” value [11] was 386. The “Population Apoptotic (%)” value [12] was 91%, the “Population Fragmented Nuclei (%)” value [12] was 12% and the “Population Hoechst High Intensity Objects (%)” value [12] was 1%. For the same compound, the “Population Membrane Permeable-Phenotype (%)” value [12] was 6%, the “Population Mitochondria Different-Phenotype (%)” value [12] was 4% and the “Population Mitotic Cells (%)” value [12] was 8%. For the same compound, the “Population Normal (%)” value [12] was 98%, the “Population Tubulin-Different-Phenotype (%)” value [12] was 2% and the “Total Cell Count” value [12] was 251.
